Data on 12 compounds can be found in ChEMBL document CHEMBL1131454 (J Med Chem, 1998).

For assay [1], the target named is Estrogen receptor (Homo sapiens, UniProt Q92731+P03372). Briefly: Antagonistic activity was determined in Human estrogen receptor(hER) of CV-1 cells in cotransfection assay. In kind it is functional, cell-based.
The target in assay [2] is T1, Progesterone receptor (Homo sapiens, UniProt P06401).
T1 sequence (P06401 whole entry): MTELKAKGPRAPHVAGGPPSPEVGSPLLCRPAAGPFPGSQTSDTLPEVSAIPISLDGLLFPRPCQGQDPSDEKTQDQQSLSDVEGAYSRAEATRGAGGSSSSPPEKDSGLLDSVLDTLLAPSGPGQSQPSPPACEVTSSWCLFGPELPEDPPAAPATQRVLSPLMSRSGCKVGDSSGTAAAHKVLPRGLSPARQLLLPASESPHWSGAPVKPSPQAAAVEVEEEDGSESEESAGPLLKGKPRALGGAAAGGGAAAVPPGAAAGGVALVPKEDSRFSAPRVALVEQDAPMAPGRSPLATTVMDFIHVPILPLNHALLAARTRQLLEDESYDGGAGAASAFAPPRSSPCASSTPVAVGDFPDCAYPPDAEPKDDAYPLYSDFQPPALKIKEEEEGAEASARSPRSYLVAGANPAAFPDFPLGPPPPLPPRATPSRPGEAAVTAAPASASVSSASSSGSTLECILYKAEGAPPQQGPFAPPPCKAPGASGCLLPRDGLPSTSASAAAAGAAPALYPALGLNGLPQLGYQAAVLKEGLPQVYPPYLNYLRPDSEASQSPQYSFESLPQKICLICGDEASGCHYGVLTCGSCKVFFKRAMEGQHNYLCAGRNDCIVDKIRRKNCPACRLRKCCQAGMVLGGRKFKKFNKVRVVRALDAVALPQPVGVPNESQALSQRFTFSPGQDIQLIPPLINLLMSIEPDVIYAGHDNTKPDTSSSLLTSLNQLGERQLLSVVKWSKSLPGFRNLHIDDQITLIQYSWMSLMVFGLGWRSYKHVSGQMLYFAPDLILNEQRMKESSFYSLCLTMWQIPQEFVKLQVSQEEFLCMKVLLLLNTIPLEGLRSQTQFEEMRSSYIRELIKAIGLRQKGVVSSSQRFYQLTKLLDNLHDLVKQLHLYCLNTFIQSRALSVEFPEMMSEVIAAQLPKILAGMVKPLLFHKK
Briefly: Agonistic activity to the human progesterone receptor (hPR)assayed in CV-1 cells in cotransfection assay. It is filed as functional, cell-based.

The target in assay [3] is T2, Progesterone receptor (Homo sapiens) (UniProt P06401).
T2 sequence (whole entry): T1 sequence (P06401 whole entry)
Briefly: Human progesterone receptor (hPR) antagonist efficacy was determined as a function (%) of maximal inhibition of progesterone at EC50 value. It is filed as functional. The method, boiled down: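 hPR antagonist-mode cotransfection in CV-1 cells transiently transfected by calcium phosphate coprecipitation with hPR plasmid, MTV-LUC reporter, pRS-β-Gal and filler DNA. […] Values come from one, two, or at least three experiments in triplicate.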

The target of assay [4] is T1, Progesterone receptor. Briefly: The binding affinity on Human progesterone receptor (hPR-A) using progesterone as radioligand.
Assay [5] concerns the target T1, Progesterone receptor. The assay is described as follows: Antagonistic activity was determined in Human progesterone receptor(hPR) of CV-1 cells in cotransfection assay. In kind it is functional, cell-based.
In assay [6] the target is T3, Androgen receptor (Homo sapiens, UniProt P10275).
T3 sequence (P10275 whole entry): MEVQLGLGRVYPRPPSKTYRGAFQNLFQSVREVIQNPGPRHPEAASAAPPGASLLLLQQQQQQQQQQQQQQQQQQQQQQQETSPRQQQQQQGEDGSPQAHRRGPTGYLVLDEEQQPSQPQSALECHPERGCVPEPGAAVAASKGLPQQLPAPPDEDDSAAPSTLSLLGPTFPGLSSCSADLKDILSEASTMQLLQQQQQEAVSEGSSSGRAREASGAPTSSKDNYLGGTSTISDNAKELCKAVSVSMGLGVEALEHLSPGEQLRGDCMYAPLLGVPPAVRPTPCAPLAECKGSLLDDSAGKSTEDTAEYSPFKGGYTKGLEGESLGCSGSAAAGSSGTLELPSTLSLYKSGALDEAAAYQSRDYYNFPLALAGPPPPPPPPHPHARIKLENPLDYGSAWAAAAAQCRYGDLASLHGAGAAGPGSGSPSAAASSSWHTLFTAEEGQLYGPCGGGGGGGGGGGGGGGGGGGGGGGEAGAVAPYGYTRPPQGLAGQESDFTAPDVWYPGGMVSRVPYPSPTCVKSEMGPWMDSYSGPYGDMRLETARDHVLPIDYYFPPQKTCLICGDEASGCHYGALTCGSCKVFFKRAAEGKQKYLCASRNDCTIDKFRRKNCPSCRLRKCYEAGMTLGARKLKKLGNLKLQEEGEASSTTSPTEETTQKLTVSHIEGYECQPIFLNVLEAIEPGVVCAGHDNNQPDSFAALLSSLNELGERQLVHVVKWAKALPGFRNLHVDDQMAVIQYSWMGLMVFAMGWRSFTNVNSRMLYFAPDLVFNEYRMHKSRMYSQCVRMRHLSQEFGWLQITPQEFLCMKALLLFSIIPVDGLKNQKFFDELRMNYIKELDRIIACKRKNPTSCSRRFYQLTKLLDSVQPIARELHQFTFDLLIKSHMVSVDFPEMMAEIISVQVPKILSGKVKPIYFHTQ

Assay [7] deals with T3, Androgen receptor. This is another data set of the same source.
In assay [8] the target is T4, Glucocorticoid receptor (Homo sapiens, UniProt P04150).
T4 sequence (P04150 whole entry): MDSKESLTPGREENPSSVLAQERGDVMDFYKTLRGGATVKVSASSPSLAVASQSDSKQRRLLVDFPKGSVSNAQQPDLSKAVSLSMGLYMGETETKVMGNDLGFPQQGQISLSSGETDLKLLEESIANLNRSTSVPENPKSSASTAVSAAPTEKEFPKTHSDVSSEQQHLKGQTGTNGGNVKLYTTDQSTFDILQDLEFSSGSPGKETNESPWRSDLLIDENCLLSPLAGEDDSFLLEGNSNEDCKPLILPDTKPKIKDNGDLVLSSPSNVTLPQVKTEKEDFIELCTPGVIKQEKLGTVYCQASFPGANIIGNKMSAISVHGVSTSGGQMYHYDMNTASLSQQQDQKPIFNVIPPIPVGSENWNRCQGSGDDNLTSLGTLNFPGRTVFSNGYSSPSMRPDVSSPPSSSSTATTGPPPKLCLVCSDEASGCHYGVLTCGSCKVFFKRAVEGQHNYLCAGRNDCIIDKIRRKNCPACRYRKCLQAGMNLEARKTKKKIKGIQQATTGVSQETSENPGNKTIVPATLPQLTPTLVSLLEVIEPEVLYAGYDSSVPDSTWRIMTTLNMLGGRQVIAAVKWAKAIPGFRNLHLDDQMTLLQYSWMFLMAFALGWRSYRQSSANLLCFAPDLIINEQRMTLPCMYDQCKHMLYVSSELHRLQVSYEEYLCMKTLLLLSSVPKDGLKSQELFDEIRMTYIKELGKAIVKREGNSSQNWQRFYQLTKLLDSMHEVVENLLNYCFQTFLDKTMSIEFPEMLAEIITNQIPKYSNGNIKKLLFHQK

Assay [9] addresses T4, Glucocorticoid receptor. The source holds these as a separate data set.

Structures are written as SMILES.

The IC50 is the concentration at which inhibition is half-maximal. A high value points to lower potency. The EC50 is the concentration needed to bring the measured effect to its halfway point. As usually defined, the Ki is the equilibrium dissociation constant of an inhibitor or competing ligand from its target. With `CC1=CC(C)(C)Nc2ccc3c(c21)C(c1ccc(C)c(F)c1)Oc1ccccc1-3` (stereo not drawn), the IC50 is 1449 nM in assay [1], over 10000 nM in assay [5], 1220 nM in assay [6] and 185 nM in assay [8]. For the same compound, a half-maximal response in assay [2] (EC50) required 16 nM. Moreover, the Efficacy in assay [3] is under 20%. For the same compound, the Ki in [4] stood at 1.8 nM; in assay [7], 1580 nM; in [9], 60 nM.

As for `CC1=CC(C)(C)Nc2ccc3c(c21)C(c1cc(C)cc(Br)c1)Oc1ccccc1-3` (stereo not drawn), the half-inhibitory concentration (IC50) in assay [1] is 1037 nM; in assay [5], 1100 nM; in [6], 1240 nM; in assay [8], 166 nM. A half-maximal effect in assay [2] (EC50) was put at 17 nM. The compound further displayed an Efficacy in [3] of 31%. Moreover, the Ki in [4] came to 0.87 nM; in assay [7], 3500 nM; in [9] it was 42 nM.

For `CC1=CC(C)(C)Nc2ccc3c(c21)C(c1cccc(Cl)c1)Oc1ccccc1-3` (stereo not drawn), the IC50 in assay [1] came out at 1480 nM; in assay [5], 930 nM; in [6] it was 253 nM; in assay [8], 136 nM. This compound also registered an EC50 in assay [2] of 18 nM. This compound showed an Efficacy in [3] of 37%. Also, the Ki in assay [4] was 0.43 nM; in assay [7] it was 1530 nM; in assay [9], 58 nM.

`CC1=CC(C)(C)Nc2ccc3c(c21)C(c1ccc(Cl)c(Cl)c1)Oc1ccccc1-3` (stereo not drawn): the IC50 in [1] was determined as 2632 nM; in assay [5], 720 nM; in assay [6], 946 nM; in assay [8], 80 nM. The compound further displayed an EC50 in assay [2] of 18 nM. The Efficacy in [3] was 42%. For the same compound, the inhibition constant Ki in assay [4] was determined as 3.4 nM; in assay [7], 5830 nM; in assay [9] it was 59 nM.

On to `CC1=CC(C)(C)Nc2ccc3c(c21)C(c1ccc(Br)cc1)Oc1ccccc1-3` (stereo not drawn), for which the IC50 in [1] is over 10000 nM; in assay [5], 3140 nM; in assay [6] it was 481 nM; in assay [8], 115 nM. This compound also returned an EC50 in [2] of 14 nM. Further, the Efficacy in assay [3] was 42%. Besides, the figures for the Ki in assay [4], in assay [7] and in assay [9] were 0.55 nM, over 10000 nM and 67 nM, respectively.

For `CC1=CC(C)(C)Nc2ccc3c(c21)C(c1ccc(C)cc1)Oc1ccccc1-3` (stereo not drawn), the IC50 in [1] was determined as 2395 nM; in [5], 250 nM; in assay [6], 1240 nM; in assay [8], 294 nM. The same compound returned an EC50 in assay [2] of 37 nM. Moreover, the Efficacy in assay [3] was 38%. Besides, the Ki in assay [4] was found to be 2.3 nM; in [7], 2330 nM; in assay [9], 80 nM.

Consider `CC1=CC(C)(C)Nc2ccc3c(c21)C(c1cc(Cl)cc(Cl)c1)Oc1ccccc1-3` (stereo not drawn), for which the IC50 in assay [1] is over 10000 nM; in assay [5] it was over 10000 nM; in assay [6], 1090 nM; in assay [8] it was 225 nM. In assay [2], this compound came in with a half-maximal effective concentration (EC50) of 50 nM. In addition, the Efficacy in [3] was under 20%. Besides, the Ki came to 1.7 nM in assay [4], 2580 nM in [7] and 100 nM in assay [9].

On to `CC1=CC(C)(C)Nc2ccc3c(c21)C(c1cccc(C(F)(F)F)c1)Oc1ccccc1-3` (stereo not drawn), for which the IC50 in [1] is 1537 nM; in assay [5] it was over 10000 nM; in [6], 315 nM; in assay [8] it was 505 nM. For the same compound, the EC50 in assay [2] is 13 nM. Further, the Efficacy in [3] was under 20%. The Ki in assay [4] is 2.6 nM; in assay [7], 795 nM; in [9], 44 nM.

Regarding `CC1=CC(C)(C)Nc2ccc3c(c21)C(c1ccc(Cl)c(F)c1)Oc1ccccc1-3` (stereo not drawn), the IC50 in [1] is 1449 nM; in assay [5] it was over 10000 nM; in [6] it was 2200 nM; in assay [8] it was 171 nM. In [2], this compound gave an EC50 of 17 nM. The Efficacy in assay [3] is under 20%. Besides, the Ki is 0.41 nM in assay [4], 1460 nM in assay [7] and 39 nM in [9].

In the case of `CC1=CC(C)(C)Nc2ccc3c(c21)C(c1cccc(Br)c1)Oc1ccccc1-3` (stereo not drawn), the IC50 was 1095 nM in [1], 1140 nM in assay [5], 401 nM in assay [6] and 266 nM in [8]. Also, in assay [2], a half-maximal effect (EC50) was put at 8 nM. The same compound came in with an Efficacy in [3] of 41%. The Ki in assay [4] came out at 1.1 nM; in [7] it was 2140 nM; in assay [9] it was 34 nM.

In the case of `CC1=CC(C)(C)Nc2ccc3c(c21)C(c1ccc(Cl)cc1)Oc1ccccc1-3` (stereo not drawn), the IC50 in assay [1] worked out at 1803 nM; in [5], 600 nM; in assay [6], 1550 nM; in assay [8], 339 nM. Besides, it took 14 nM to reach a half-maximal effect in [2] (EC50). The Efficacy in assay [3] worked out at 31%. Besides, the Ki came out at 0.7 nM in assay [4], 2680 nM in assay [7] and 152 nM in [9].

Regarding `CC1=CC(C)(C)Nc2ccc3c(c21)C(c1ccc(Cl)c(C)c1)Oc1ccccc1-3` (stereo not drawn), the IC50 is 1220 nM in assay [1], over 10000 nM in assay [5], 1430 nM in assay [6] and 275 nM in [8]. In assay [2], this compound had an EC50 of 14 nM. The compound also returned an Efficacy in [3] of under 20%. Moreover, the Ki was found to be 1.2 nM in assay [4], 1860 nM in [7] and 147 nM in assay [9].
